The values that follow come from ChEMBL document CHEMBL3232818, “Imidazole-derived 2-[N-carbamoylmethyl-alkylamino]acetic acids, substrate-dependent modulators of insulin-degrading enzyme in amyloid-β hydrolysis” (Eur J Med Chem, 2014).

As a reminder, the logD is lipophilicity at a set pH, counting ionised and neutral species. For orientation: solubility means how much of the substance goes into solution per volume. For orientation: Papp means the rate of passage across a membrane or cell layer, normalised by area and donor concentration. As usually defined, the IC50 is the point on the concentration scale where inhibition reaches its midpoint.

Converted amounts (≈) assume the structure as drawn. The source made the active and inactive calls. The calls are words filed in the database; no cut-off is given here. Where only a bound is given, the exact number is not on record here.

In series [1] the target is Insulin-degrading enzyme (Homo sapiens) (UniProt P14735). The series is described as follows: Inhibition of IDE in human SH-SY5Y cells expressing human APP751 with Swedish mutant/human […] assessed as effect on APP holoproteins level after 24 to 48 hrs by Western blot. (In western blotting, separated proteins are transferred to a membrane and probed.)
The nature of series [2]: PBS-octanol partition coefficient, log D of the compound. It is filed as physicochemical.
The target of series [3] is T1, Insulin-degrading enzyme (Mus musculus) (UniProt Q9JHR7).
T1 sequence (whole entry): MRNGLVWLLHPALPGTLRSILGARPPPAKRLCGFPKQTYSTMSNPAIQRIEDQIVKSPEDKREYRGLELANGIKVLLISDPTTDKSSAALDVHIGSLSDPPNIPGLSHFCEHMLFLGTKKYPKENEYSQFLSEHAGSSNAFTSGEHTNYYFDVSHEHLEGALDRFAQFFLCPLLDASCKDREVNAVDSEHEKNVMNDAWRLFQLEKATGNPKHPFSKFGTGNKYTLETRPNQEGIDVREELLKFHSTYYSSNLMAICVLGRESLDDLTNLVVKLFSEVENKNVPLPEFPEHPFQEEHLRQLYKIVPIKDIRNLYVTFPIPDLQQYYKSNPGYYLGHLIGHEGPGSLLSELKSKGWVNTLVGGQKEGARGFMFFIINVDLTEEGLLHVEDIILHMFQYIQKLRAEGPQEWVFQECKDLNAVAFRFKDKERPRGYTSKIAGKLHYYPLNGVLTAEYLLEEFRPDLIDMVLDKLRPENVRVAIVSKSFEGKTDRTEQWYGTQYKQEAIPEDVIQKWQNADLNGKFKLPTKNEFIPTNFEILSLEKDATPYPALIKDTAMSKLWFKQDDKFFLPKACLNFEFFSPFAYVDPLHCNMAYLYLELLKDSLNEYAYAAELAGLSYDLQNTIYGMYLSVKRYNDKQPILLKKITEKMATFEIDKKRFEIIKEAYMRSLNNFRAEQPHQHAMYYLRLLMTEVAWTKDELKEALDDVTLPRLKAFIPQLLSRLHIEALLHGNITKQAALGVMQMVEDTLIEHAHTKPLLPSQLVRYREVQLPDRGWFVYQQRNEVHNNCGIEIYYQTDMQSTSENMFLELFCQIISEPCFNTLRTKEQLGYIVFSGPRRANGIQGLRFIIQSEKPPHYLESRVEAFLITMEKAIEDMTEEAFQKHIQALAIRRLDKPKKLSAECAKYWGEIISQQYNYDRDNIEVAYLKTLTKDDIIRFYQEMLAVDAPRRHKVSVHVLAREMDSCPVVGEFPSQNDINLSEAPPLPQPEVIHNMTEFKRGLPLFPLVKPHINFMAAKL
The series is described as follows: Inhibition of IDE in mouse Min6 cells assessed as effect on 2.8 mM of glucose-induced insulin secretion at 10 uM after 24 hrs by ELISA. It is filed as cell-based.

The target of series [4] is Insulin-degrading enzyme (Homo sapiens) (UniProt P14735). Description: Inhibition of IDE in human SH-SY5Y cells expressing human APP751 with Swedish mutant/human […] assessed as increase of amyloid beta (1 to 42) level after 24 to 48 hrs by ELISA. Type of series: cell-based. The essentials: (§1)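 SH-SY5Y APPswe and APPwt lines kept in DMEM with 10% fetal calf serum, 2 mM L-glutamine, 5% CO2, 37 °C. Seeded at 1.94 10^5 cells/well and treated 24 h later with vehicle or drug at 0.1 or 10 μM (from 10 mM DMSO stock) for 24 h and 48 h. Medium cleared by centrifugation and assayed by ELISA. Aβ1-42 used 100 μL of medium undiluted; Aβ1-40 used 10 μL diluted 1:10. Duplicates in three independent experiments, normalized to untreated cells.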

In series [5] the target is T1, Insulin-degrading enzyme (Mus musculus). Description: Inhibition of IDE in mouse Min6 cells assessed as effect on 20 mM of glucose-induced insulin secretion at 10 uM after 24 hrs by ELISA. It is filed as cell-based. A general note: ELISA stands for enzyme-linked immunosorbent assay.
A short description of series [6]: Solubility of the compound in PBS at pH 7.4. Type of series: physicochemical.
For series [7], the target named is Insulin-degrading enzyme (Homo sapiens) (UniProt P14735). Description: Inhibition of human recombinant IDE-mediated insulin hydrolysis assessed as residual insulin level at 100 uM preincubated for 10 mins measured after 30 mins by spectrophotometer analysis.
The target is the same in series [8]. The series is described as follows: Inhibition of IDE in human SH-SY5Y cells expressing human APP751 with Swedish mutant/human […] assessed as increase of amyloid beta (1 to 40) level after 24 to 48 hrs by ELISA. Type of series: cell-based. The essentials:
as §1

Series [9] shares this target. The series is described as follows: Inhibition of IDE in immortalized human hepatocytes assessed as effect on insulin-induced PEPCK mRNA expression at 10 uM after 24 hrs by quantitative RT-PCR analysis. It is filed as cell-based. Set-up: scale not given: the % may be the effect or the level left. To be noted: Hepatocyte.
For series [10], the target named is T1, Insulin-degrading enzyme (Mus musculus). Description: Inhibition of IDE in mouse Min6 cells assessed as effect on 11 mM of glucose-induced insulin secretion at 10 uM after 24 hrs by ELISA. It is filed as cell-based.
Series [11] relates to Plasma. The series is described as follows: Prodrug conversion in mouse plasma assessed as half life of BDM43079 formation at 10 uM by LC-MS/MS analysis. It is filed as ADME, cell-free.
Series [12] can be described thus: Apparent permeability across human Caco2 cells at 10 uM after 1 hr by LC-MS/MS analysis. To be noted: Caco-2. It is filed as ADME, cell-based. (In general: Caco-2 monolayers are a common model of the intestinal barrier.)
Series [13] is described as follows: Prodrug conversion in IHH cell culture medium assessed as half life of BDM43079 formation at 10 uM by LC-MS/MS analysis. Type of series: ADME, cell-based. The settings on record: human, hh. A digest of the protocol:
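Conversion to the active acid followed in William's E medium with 10% fetal calf serum.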

The target of series [14] is T2, Insulin-degrading enzyme (Homo sapiens, UniProt P14735).
T2 sequence (P14735 whole entry): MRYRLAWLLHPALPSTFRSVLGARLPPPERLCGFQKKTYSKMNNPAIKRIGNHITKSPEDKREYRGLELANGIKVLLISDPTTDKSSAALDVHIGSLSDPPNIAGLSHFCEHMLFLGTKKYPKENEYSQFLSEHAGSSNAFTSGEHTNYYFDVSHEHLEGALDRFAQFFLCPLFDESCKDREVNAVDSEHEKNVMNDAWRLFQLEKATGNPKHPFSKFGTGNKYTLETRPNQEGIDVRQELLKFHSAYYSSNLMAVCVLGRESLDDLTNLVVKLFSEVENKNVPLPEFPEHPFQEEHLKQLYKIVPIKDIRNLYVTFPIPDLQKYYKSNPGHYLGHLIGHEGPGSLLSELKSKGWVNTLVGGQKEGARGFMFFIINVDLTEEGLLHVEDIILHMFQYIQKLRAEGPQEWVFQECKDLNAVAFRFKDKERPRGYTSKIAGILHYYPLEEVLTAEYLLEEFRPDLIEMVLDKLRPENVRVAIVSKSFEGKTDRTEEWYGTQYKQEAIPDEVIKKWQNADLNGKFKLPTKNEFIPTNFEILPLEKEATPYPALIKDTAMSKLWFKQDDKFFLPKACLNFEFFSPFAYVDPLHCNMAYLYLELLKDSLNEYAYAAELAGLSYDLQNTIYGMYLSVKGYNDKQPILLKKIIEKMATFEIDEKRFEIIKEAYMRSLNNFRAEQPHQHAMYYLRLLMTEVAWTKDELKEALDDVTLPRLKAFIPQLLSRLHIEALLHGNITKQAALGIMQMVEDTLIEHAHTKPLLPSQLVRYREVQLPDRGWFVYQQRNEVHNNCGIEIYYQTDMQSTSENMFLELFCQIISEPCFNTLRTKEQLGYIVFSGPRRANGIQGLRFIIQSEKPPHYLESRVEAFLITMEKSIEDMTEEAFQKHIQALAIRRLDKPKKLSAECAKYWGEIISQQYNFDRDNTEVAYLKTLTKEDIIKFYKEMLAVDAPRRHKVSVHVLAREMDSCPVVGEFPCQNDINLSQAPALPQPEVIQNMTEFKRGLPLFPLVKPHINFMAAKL
The series is described as follows: Inhibition of human recombinant IDE-mediated amyloid beta (16 to 23) hydrolysis using ATTO 655-Cys-Lys-Leu-Val-Phe-Phe-Ala-Glu-Asp-Trp as substrate preincubated for 10 mins measured after 30 mins by spectrophotometer analysis.

Series [15] has as its target Insulin-degrading enzyme (Homo sapiens) (UniProt P14735). Description: Inhibition of IDE in human SH-SY5Y cells expressing human APP751 with Swedish mutant/human […] assessed as effect on CTFs level after 24 to 48 hrs by Western blot.

Consider `CNC(=O)[C@H](Cc1c[nH]cn1)NC(=O)CN(CCCc1ccccc1)CC(=O)OC`, for which the inhibition entry in series [1] and in series [15] was “inactive” throughout. Moreover, the logD in series [2] turned out to be 1.1. Besides, the Activity came out at 21.2 µg/L in series [3]; 132 µg/L in series [5]; 50% in series [7]; 62% in series [9]; 78.8 µg/L in [10]. For the same molecule, the inhibition result in [4] and in series [8] was “Dose-dependent effect” in each case. The solubility in [6] is 74 µM (≈ 30.7 µg/mL). Moreover, the figures for the t1/2 in series [11] and in series [13] were 6 min and 11.3 h, respectively. Also, the Papp at 1 h, 10 µM in series [12] was 0.2 ×10⁻⁶ cm/s. Further, the IC50 in series [14] is above 100 µM.
